For orientation: IC50 means the concentration that gives 50% inhibition.

Sequence of Growth factor receptor-bound protein 2 (P62993 whole entry, the tested form may be a part): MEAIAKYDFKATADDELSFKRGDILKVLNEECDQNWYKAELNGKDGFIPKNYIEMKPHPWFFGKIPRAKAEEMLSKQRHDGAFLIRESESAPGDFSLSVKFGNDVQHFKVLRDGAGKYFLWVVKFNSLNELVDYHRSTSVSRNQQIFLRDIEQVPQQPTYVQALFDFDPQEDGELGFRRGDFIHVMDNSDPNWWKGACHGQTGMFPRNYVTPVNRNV

This experiment addresses Growth factor receptor-bound protein 2 (Homo sapiens, UniProt P62993). Nature of the experiment: Inhibition of Growth factor receptor bound protein 2 binding by ELISA assay method. Summed up: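 Recombinant purified Grb2 SH2-GST fusion protein preincubated with serial inhibitor dilutions, then added to wells coated overnight with biotinylated Shc-derived phosphopeptide (20 ng/mL); blocking with 5% BSA in TBS, washes with 0.1% BSA/TBS. Bound protein detected with anti-GST antibody plus alkaline phosphatase-conjugated goat anti-mouse antibody, p-nitrophenyl phosphate colorimetric read-out. IC50 from serial dilutions, each concentration in triplicate.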
Background: ELISA stands for enzyme-linked immunosorbent assay.
With `NC(=O)C[C@H](NC(=O)C1(NC(=O)[C@H](Cc2ccc(OCC(=O)O)cc2)NC(=O)C(=O)O)CCCCC1)C(=O)NCCCc1cccc2ccccc12`, the IC50 amounted to 19000 nM.

Consider `CC(=O)N[C@@H](Cc1ccc(CC(=O)O)cc1)C(=O)NC1(C(=O)N[C@@H](CC(N)=O)C(=O)NCCCc2cccc3ccccc23)CCCCC1`, for which the IC50 was 6400 nM.

`CC(=O)N[C@@H](Cc1ccc(OCC(=O)O)cc1)C(=O)NC1(C(=O)N[C@@H](CC(N)=O)C(=O)NCCCc2cccc3ccccc23)CCCCC1` had an IC50 of 68000 nM.

Compound `NC(=O)C[C@H](NC(=O)C1(NC(=O)[C@H](Cc2ccc(CC(=O)O)cc2)NC(=O)C(=O)O)CCCCC1)C(=O)NCCCc1cccc2ccccc12` displayed an IC50 of 1000 nM.

Regarding `CC(=O)N[C@@H](Cc1ccc(C(C(=O)O)C(=O)O)cc1)C(=O)NC1(C(=O)N[C@@H](CC(N)=O)C(=O)NCCCn2ccc3cc(C)ccc32)CCCCC1`, the IC50 worked out at 12 nM.

`NC(=O)C[C@H](NC(=O)C1(NC(=O)[C@H](Cc2ccc(C(C(=O)O)C(=O)O)cc2)NC(=O)C(=O)O)CCCCC1)C(=O)NCCCc1cccc2ccccc12`: the IC50 came out at 70 nM.

`CC(=O)N[C@@H](Cc1ccc(OC(C(=O)O)C(=O)O)cc1)C(=O)NC1(C(=O)N[C@@H](CC(N)=O)C(=O)NCCCc2cccc3ccccc23)CCCCC1` displayed an IC50 of 2750 nM.

Consider `CC(=O)N[C@@H](Cc1ccc(C(C(=O)O)C(=O)O)cc1)C(=O)NC1(C(=O)N[C@@H](CC(N)=O)C(=O)NCCCc2cccc3ccccc23)CCCCC1`, for which the IC50 was 160 nM.

Regarding `NC(=O)C[C@H](NC(=O)C1(NC(=O)[C@H](Cc2ccc(CP(=O)(O)O)cc2)NC(=O)C(=O)O)CCCCC1)C(=O)NCCCc1cccc2ccccc12`, the IC50 was found to be 50 nM. Compared with the last compound, the IC50 is about 3.2-fold lower.

`NC(=O)C[C@H](NC(=O)C1(NC(=O)[C@H](Cc2ccc(OC(C(=O)O)C(=O)O)cc2)NC(=O)C(=O)O)CCCCC1)C(=O)NCCCc1cccc2ccccc12` registered a half-maximal inhibitory concentration (IC50) of 1100 nM.

Regarding `NC(=O)C[C@H](NC(=O)C1(NC(=O)[C@H](Cc2ccc(C(F)(C(=O)O)C(=O)O)cc2)NC(=O)C(=O)O)CCCCC1)C(=O)NCCCc1cccc2ccccc12`, the IC50 was determined as 170 nM. Against the preceding compound, the IC50 is about 6.5-fold lower.

Consider `CC(=O)N[C@@H](Cc1ccc(CP(=O)(O)O)cc1)C(=O)NC1(C(=O)N[C@@H](CC(N)=O)C(=O)NCCCc2cccc3ccccc23)CCCCC1`, for which the IC50 was determined as 20 nM.

Compound `Cc1ccc2c(ccn2CCCNC(=O)[C@H](CC(N)=O)NC(=O)C2(NC(=O)[C@H](Cc3ccc(CP(=O)(O)O)cc3)NC(=O)C(=O)O)CCCCC2)c1` showed an IC50 of 2 nM.

On to `Cc1ccc2c(ccn2CCCNC(=O)[C@H](CC(N)=O)NC(=O)C2(NC(=O)[C@H](Cc3ccc(C(C(=O)O)C(=O)O)cc3)NC(=O)C(=O)O)CCCCC2)c1`, for which the half-maximal inhibitory concentration (IC50) is 8 nM.

`CC(=O)N[C@@H](Cc1ccc(C(F)(C(=O)O)C(=O)O)cc1)C(=O)NC1(C(=O)N[C@@H](CC(N)=O)C(=O)NCCCc2cccc3ccccc23)CCCCC1` yielded an IC50 of 680 nM.

`CC(=O)N[C@@H](Cc1ccc(CP(=O)(O)O)cc1)C(=O)NC1(C(=O)N[C@@H](CC(N)=O)C(=O)NCCCn2ccc3cc(C)ccc32)CCCCC1` had an IC50 of 4 nM.

These data come from ChEMBL document CHEMBL1132965, “Inhibition of Grb2 SH2 domain binding by non-phosphate-containing ligands. 2. 4-(2-Malonyl)phenylalanine as a potent phosphotyrosyl mimetic” (J Med Chem, 2000).
